From ChEMBL document CHEMBL3108694, “Development of novel dual binders as potent, selective, and orally bioavailable tankyrase inhibitors” (J Med Chem, 2013)
Converted amounts (≈) assume the structure as drawn.

How the values were obtained:
[1] = Solubility in fasted state simulated intestinal fluid at pH 6.8; assay type: ADME
[2] = Half life in CD-1 mouse plasma at 1 uM by LC-MS/MS analysis; assay type: ADME, cell-free
Summary of the method: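 Lithium-heparinized CD-1 mouse plasma was spiked with 1 μM substrate and incubated at 37 °C for 3 h, sampling at 0, 0.167, 1, 2 and 3 h (n = 2). Samples underwent acetonitrile protein precipitation with tolbutamide as internal standard. Analysis was by reversed-phase UPLC-ESI-MS/MS in MRM mode.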

[3] = (§1) Inhibition of TNKS in human SW480 cells assessed as degradation of total pool of beta-catenin after 40 to 48 hrs; assay type: cell-based
Summary of the method: (§2)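 SW480 cells were seeded at 10 000/well in MEMα with 10% HI FBS, GlutaMAX, pyruvate and 10 mM HEPES. They were treated with a 10-point, 3-fold dilution series at 0.1% final DMSO for 40–48 h at 37 °C, then lysed. Total β-catenin was measured by MSD sandwich immunoassay (polyclonal capture, SULFO-TAG mAb detection).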

[4] = target: T1, Poly [ADP-ribose] polymerase tankyrase-1 (Homo sapiens, UniProt O95271); assay: Inhibition of 6x-His-tagged TNKS1 (unknown origin) after 60 mins
T1 sequence (O95271 whole entry): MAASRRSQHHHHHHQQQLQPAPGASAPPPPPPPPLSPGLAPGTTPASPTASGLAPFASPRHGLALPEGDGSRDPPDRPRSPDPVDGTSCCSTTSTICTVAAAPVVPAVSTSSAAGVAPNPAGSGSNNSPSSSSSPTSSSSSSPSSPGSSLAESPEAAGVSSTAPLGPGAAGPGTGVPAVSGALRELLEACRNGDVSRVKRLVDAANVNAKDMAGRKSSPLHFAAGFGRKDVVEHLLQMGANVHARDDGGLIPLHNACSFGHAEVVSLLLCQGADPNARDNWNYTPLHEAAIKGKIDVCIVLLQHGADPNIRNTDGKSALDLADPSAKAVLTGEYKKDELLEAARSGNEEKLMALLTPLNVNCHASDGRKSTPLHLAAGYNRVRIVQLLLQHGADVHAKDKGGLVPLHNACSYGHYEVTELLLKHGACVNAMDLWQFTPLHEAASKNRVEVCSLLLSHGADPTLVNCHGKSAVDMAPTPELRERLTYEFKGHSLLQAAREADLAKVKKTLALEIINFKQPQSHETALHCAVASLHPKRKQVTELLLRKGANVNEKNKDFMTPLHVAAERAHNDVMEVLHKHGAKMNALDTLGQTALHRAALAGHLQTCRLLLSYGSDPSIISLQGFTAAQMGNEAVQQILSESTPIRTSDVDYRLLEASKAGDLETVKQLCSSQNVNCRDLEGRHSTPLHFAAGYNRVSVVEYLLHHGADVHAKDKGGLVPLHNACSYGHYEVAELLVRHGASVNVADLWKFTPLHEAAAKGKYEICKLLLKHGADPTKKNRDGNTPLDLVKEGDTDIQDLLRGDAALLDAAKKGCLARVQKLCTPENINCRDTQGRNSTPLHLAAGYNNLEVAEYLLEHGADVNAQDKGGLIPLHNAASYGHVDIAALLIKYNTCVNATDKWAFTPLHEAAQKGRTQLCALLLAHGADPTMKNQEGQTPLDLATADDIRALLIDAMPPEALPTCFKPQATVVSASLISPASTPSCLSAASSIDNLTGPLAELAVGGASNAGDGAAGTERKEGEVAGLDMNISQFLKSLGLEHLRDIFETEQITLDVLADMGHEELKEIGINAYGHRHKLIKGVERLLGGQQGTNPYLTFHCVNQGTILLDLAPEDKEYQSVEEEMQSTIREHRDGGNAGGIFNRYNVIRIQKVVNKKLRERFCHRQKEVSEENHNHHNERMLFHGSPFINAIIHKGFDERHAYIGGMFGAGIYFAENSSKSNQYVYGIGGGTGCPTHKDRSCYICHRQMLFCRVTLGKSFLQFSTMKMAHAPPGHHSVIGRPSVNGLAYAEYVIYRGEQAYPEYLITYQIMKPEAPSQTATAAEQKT

[5] = Volume of distribution at steady state in rat at 5 mg/kg, iv; assay type: ADME, organism-based; parameters: dose 5 mg/kg, route intravenous; details: in vivo, read-out: Vdss
[6] = Half life in rat at 5 mg/kg, iv; assay type: ADME, organism-based; parameters: dose 5 mg/kg, route intravenous; details: in vivo
[7] = system: Rattus norvegicus; assay: Clearance in rat at 5 mg/kg, iv; assay type: ADME, organism-based; parameters: dose 5 mg/kg, route intravenous; details: in vivo
[8] = system: Rattus norvegicus; assay: AUC (infinity) in rat at 5 mg/kg, iv; assay type: ADME, organism-based, Plasma; parameters: time infinity, dose 5 mg/kg, route intravenous; details: in vivo
[9] = system: Plasma; assay: Unbound plasma concentration in athymic nude mouse xenografted with human DLD1 cells at 50 mg/kg, po qd administered for 3 days measured 24 hrs post last dose; assay type: ADME, organism-based, DLD-1; parameters: dose 50 mg/kg, route oral; details: in vivo
Summary of the method: (§3)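 Athymic nude mice carried subcutaneous DLD-1 tumors engineered with a Wnt-responsive STF firefly luciferase and a constitutive Renilla luciferase. At about 250 mm³, mice were randomized (n = 4 per group) and dosed orally once daily for 3 days at 10 or 50 mg/kg, or with vehicle. Tumor axin2 was measured by MSD immunoassay. STF was read by Dual-Glo, firefly normalized to Renilla. Plasma was taken for exposure.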

[10] = system: Mus musculus; assay: Ex vivo inhibition of TNKS in tumor of athymic nude mouse xenografted with human DLD1 cells assessed as inhibition of super-Topflash reporter gene transcription at 50 mg/kg, po qd administered for 3 days measured 24 hrs post last dose by dual-glo luciferase reporter gene assay relative to control; assay type: functional; details: DLD-1; summary of the method: as §3
[11] = system: Mus musculus; assay: Ex vivo inhibition of TNKS in tumor of athymic nude mouse xenografted with human DLD1 cells assessed as inhibition of super-Topflash reporter gene transcription at 10 mg/kg, po qd administered for 3 days measured 24 hrs post last dose by dual-glo luciferase reporter gene assay relative to control; assay type: functional; details: DLD-1; summary of the method: as §3
[12] = Oral bioavailability in rat at 2 mg/kg; assay type: ADME, organism-based; details: in vivo
[13] = Tmax in CD-1 mouse at 30 mg/kg, po; assay type: ADME, organism-based; parameters: dose 30 mg/kg, route oral; details: in vivo
Summary of the method: (§4)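 Male CD-1 mice given a single oral dose of 30 mg/kg. Vehicle was 10% Pluronic F68, 30% HPBCD and 60% water, pH adjusted to 10.0 with NaOH for most compounds or to 2.5 with methanesulfonic acid for one. Mean plasma PK parameters were reported.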

[14] = AUC (0 to infinity) in CD-1 mouse at 30 mg/kg, po; assay type: ADME, organism-based; parameters: time infinity, dose 30 mg/kg, route oral; details: plasma; summary of the method: as §4
[15] = Cmax in CD-1 mouse at 30 mg/kg, po; assay type: ADME, organism-based; parameters: dose 30 mg/kg, route oral; details: in vivo; summary of the method: as §4
[16] = Half life in rat at 0.5 mg/kg, iv; assay type: ADME, organism-based; parameters: dose 0.5 mg/kg, route intravenous; details: in vivo
Summary of the method: (§5)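 Male rats received a single intravenous dose of 0.5 mg/kg. Mean clearance, steady-state volume of distribution and half-life were reported.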

[17] = Volume of distribution at steady state in rat at 0.5 mg/kg, iv; assay type: ADME, organism-based; parameters: dose 0.5 mg/kg, route intravenous; details: in vivo, read-out: Vdss; summary of the method: as §5
[18] = Inhibition of TNKS in human DLD1 cells expressing APC mutant assessed as inhibition of super-Topflash reporter gene transcription after 40 to 48 hrs by dual-glo luciferase reporter gene assay; assay type: cell-based; details: DLD-1
Summary of the method: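 DLD-1 cells carried an 8× TCF-driven firefly luciferase and an EF1a-driven Renilla luciferase, and were seeded at 10 000/well in RPMI with 10% FBS without antibiotics. A 10-point, 3-fold dilution series starting at 10 μM was applied for 40–48 h at 37 °C. Firefly and Renilla activities were read with Dual-Glo reagents.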

[19] = Inhibition of TNKS in human SW480 cells assessed as accumulation of axin-2 into cytoplasmic foci after 24 hrs by Hoechst dye-based assay; details: SW480, 24 h
[20] = Intrinsic clearance in rat liver microsomes at 1 uM after 30 mins; assay type: ADME; details: read-out: CLH
Summary of the method: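 Substrate depletion in rat liver microsomes: 0.25 mg protein/mL, 1 mM NADPH and 2 mM MgCl2 in 50 mM potassium phosphate, pH 7.4, prewarmed to 37 °C. Test compound was added to a final 1 μM, and parent loss was measured after 30 min at 37 °C.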

[21] = Clearance in rat at 0.5 mg/kg, iv; assay type: ADME, organism-based; parameters: dose 0.5 mg/kg, route intravenous; details: in vivo; summary of the method: as §5
[22] = Fraction unbound in mouse plasma at 5 uM after 5 hrs by equilibrium dialysis method; assay type: ADME, cell-free
Summary of the method: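 Mouse plasma was spiked to a final 5 μM and equilibrium-dialyzed against plasma water (ultrafiltrate) for 5 h at 37 °C in a CO2 incubator, using a rapid equilibrium dialysis device. Fraction unbound was determined in duplicate.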

[23] = system: SW480; assay: as §1; assay type: cell-based; details: dose or concentration not given here; summary of the method: as §2

solubility [1] [µg/mL] | half-life at 1 µM [2] [h] | IC50 [3] [nM] | IC50 [4] [nM] | Cp(f) [9] [µM] | bioavailability [12] [%] | Tmax [13] [h] | AUC(0-inf) [14] [µM·h] | Cmax [15] [µM] | half-life [16] [h] | Vd [17] [L/kg] | IC50 [18] [nM] | EC50 [19] [nM] | clearance [21] [mL/min/kg] | fraction unbound at 5 h, 5 µM [22] | SMILES | inhibition in vivo at 50 mg/kg [10] [%] | inhibition in vivo at 10 mg/kg [11] [%] | further results
6.6 (≈ 14.9 µM) | 0.667 | 160 | 10 | – | – | – | – | – | – | – | – | – | – | – | COc1ccccc1NC(=O)c1ccc(NC(=O)CCc2nc3ccccc3c(=O)[nH]2)cc1 | – | – | Vd [5]: 4.69 L/kg; half-life [6]: 0.37 h; CL [7]: 182 mL/min/kg; AUC [8]: 0.11 µM·h
7 (≈ 14.7 µM) | – | 4 | – | 0.013 | 13 | 0.58 | 49.5 | 18.7 | 1.8 | 0.7 | 0.6 | 3.9 | 13.8 | 0.017 | O=C(CCSc1nc2ccccc2c(=O)[nH]1)N[C@H]1CC[C@H](c2nnc(-c3ccccc3)o2)CC1 | 58 | 51 | microsomal CLint at 1 µM [20]: 57 µL/min/mg
– | – | 1.9 | – | 0.009 | 21 | 1.5 | 141 | 24.2 | 2.8 | 0.32 | 0.3 | 4 | 2 | 0.006 | N#Cc1ccc(O[C@H]2CC[C@H](NC(=O)CCSc3nc4ccccc4c(=O)[nH]3)CC2)cc1 | 79 | 70 | –
– | > 16.7 | – | 400 | – | – | – | – | – | – | – | – | – | – | – | Cn1nc(-c2ccc(NC(=O)CCc3nc4ccccc4c(=O)[nH]3)cc2)c2ccccc21 | – | – | inhibition [23]: > 50%
